Test [1] concerns the target T1, RNA-directed RNA polymerase (Hepacivirus hominis, UniProt O39930). Description: Inhibitory concentration required to inhibit HCV RNA dependent RNA polymerase Nonstructural protein 5B in the presence of Mg2+ is determined.
Test [2] addresses Human immunodeficiency virus type 1 reverse transcriptase (Human immunodeficiency virus 1, UniProt Q72547). Description: Inhibitory concentration required to inhibit HIV-RT is determined.
The target of a further test is DNA polymerase I (Escherichia coli, UniProt P00582). The experiment in a line: Inhibitory concentration required to inhibit Klenow DNA-dependent DNA polymerase.
Test [3] deals with Human immunodeficiency virus type 1 integrase (Human immunodeficiency virus 1, UniProt Q7ZJM1). The experiment in a line: Inhibitory concentration required to inhibit HIV-integrase is determined.
In test [4] the target is T1, RNA-directed RNA polymerase. The experiment in a line: Inhibitory concentration required to inhibit HCV RNA dependent RNA polymerase Nonstructural protein 5B in the presence of Mn2+ is determined.
The species entered for test [5] is Rattus norvegicus. The experiment in a line: Concentration required for irreversible binding to rat liver microsomes in presence of NADPH without GSH. The class given is functional. The method, boiled down:
(§1)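 A tritium-labelled inhibitor was incubated with rat liver microsomes in the presence of NADPH for 4 h. Irreversible covalent binding was read as residual radioactivity bound to microsomal protein, expressed as pmol/mg protein.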
(Liver microsomes are vesicles of endoplasmic reticulum, rich in cytochrome P450 enzymes.)

The species named for test [6] is Rattus norvegicus. Description: Concentration required for irreversible binding to rat liver microsomes in presence of NADPH with GSH. The test is classed as functional. In a few lines:
as §1

Chain of Human immunodeficiency virus type 1 integrase (Q7ZJM1 whole entry): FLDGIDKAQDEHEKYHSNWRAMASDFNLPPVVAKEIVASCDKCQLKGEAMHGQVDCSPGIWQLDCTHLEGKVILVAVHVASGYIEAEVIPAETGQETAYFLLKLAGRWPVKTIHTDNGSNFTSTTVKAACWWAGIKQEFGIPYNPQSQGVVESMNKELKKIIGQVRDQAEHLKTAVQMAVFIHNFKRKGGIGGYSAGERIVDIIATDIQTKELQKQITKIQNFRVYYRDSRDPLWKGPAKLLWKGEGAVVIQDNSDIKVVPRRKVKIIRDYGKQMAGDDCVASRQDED
Chain of DNA polymerase I (P00582 whole entry): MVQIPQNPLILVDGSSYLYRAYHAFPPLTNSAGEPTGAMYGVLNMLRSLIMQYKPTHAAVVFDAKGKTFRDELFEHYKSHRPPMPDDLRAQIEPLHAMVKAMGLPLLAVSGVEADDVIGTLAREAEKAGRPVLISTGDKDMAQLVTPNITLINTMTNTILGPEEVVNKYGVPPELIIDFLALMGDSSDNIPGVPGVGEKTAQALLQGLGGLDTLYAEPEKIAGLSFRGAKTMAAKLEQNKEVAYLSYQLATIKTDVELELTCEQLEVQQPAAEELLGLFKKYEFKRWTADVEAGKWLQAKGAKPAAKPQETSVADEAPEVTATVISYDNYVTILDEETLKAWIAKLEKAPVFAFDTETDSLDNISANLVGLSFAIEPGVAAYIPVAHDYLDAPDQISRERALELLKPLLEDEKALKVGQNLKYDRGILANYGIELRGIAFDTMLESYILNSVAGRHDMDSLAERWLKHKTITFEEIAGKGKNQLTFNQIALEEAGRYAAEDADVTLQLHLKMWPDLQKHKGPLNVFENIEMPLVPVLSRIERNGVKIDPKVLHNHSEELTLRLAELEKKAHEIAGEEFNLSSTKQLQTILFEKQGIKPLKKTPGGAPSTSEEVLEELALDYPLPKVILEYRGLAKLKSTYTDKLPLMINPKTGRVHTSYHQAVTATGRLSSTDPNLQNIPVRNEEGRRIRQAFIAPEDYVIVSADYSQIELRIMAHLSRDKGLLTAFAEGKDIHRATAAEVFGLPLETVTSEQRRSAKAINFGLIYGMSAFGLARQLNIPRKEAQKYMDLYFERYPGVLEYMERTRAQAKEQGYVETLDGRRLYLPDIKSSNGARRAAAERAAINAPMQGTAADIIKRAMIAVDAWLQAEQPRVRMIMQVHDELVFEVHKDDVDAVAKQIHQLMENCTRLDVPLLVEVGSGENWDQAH
T1 sequence (O39930 whole entry): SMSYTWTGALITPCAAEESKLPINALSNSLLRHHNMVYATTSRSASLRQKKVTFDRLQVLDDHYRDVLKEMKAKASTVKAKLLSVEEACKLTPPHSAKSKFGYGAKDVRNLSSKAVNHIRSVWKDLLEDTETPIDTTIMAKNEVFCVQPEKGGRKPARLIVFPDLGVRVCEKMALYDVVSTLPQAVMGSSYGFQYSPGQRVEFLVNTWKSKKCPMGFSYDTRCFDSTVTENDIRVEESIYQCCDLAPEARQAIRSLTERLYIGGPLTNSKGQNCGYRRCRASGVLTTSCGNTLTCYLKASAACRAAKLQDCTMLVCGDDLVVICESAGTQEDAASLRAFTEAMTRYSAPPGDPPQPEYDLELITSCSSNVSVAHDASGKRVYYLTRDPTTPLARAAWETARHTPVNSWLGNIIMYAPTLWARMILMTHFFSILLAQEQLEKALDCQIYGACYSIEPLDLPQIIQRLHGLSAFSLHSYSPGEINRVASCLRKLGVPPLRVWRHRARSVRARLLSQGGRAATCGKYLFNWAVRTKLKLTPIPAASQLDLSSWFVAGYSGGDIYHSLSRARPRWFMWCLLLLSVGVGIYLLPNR

In general, IC50 refers to the midpoint of a concentration-inhibition curve. As to `O=C(O)c1nc(-c2ccc(Cl)cc2)[nH]c(=O)c1O`, the half-inhibitory concentration (IC50) in test [1] was 29 µM; in test [2], 23 µM; against DNA polymerase I, above 100 µM; in test [3] it was above 50 µM; in test [4], 1.4 µM.

On to `O=C(O)c1nc(-c2cccc(O)c2)nc(O)c1O`, for which the IC50 was 5.8 µM in test [1]; above 100 µM in test [2]; above 100 µM on DNA polymerase I; above 50 µM in test [3]; 0.6 µM in test [4].

Regarding `O=C(O)c1nc(-c2ccccc2)nc(O)c1O`, the IC50 was above 100 µM in test [2], above 100 µM at DNA polymerase I, above 50 µM in test [3] and 2.3 µM in test [4]. The Activity in the test filed under Rattus norvegicus [5] and in the test filed under Rattus norvegicus [6] was below 2 pmol/mg in each case.

Consider `COC(=O)c1nc(-c2ccc(Cl)cc2)[nH]c(=O)c1O`, for which the half-inhibitory concentration (IC50) in test [1] was above 100 µM; in test [4], 30 µM.

`O=C(O)c1nc(-c2cccc(OCc3ccccc3)c2)[nH]c(=O)c1O`: the IC50 in test [1] is 15 µM; in test [2] it was above 100 µM; at DNA polymerase I, above 100 µM; in test [3] it was above 50 µM; in test [4] it was 1 µM.

Consider `COc1nc(-c2cccc(O)c2)nc(C(=O)O)c1O`, for which the half-inhibitory concentration (IC50) in test [1] and in test [4] was above 50 µM in each case.

As to `Cn1c(-c2cccc(O)c2)nc(C(=O)O)c(O)c1=O`, the IC50 was 6 µM in test [1] and 1 µM in test [4].

For the compound `O=c1[nH]c(-c2cccc(O)c2)ncc1O`, the IC50 in test [1] and in test [4] was above 50 µM in each case.

Take `COc1c(C(=O)O)nc(-c2ccc(Cl)cc2)[nH]c1=O`: the IC50 in test [1] and in test [4] was above 50 µM throughout.

Consider `O=C(O)C(=O)/C=C(\O)c1ccccc1`, for which the Activity in the test filed under Rattus norvegicus [5] and in the test listed under Rattus norvegicus [6] was above 400 pmol/mg in each case.

The values above are taken from ChEMBL document CHEMBL1138789, “HCV NS5b RNA-dependent RNA polymerase inhibitors: from alpha,gamma-diketoacids to 4,5-dihydroxypyrimidine- or 3-methyl-5-hydroxypyrimidinonecarboxylic acids. Design and synthesis” (J Med Chem, 2004).
